From ChEMBL document CHEMBL3779813, “Design, synthesis, topoisomerase I & II inhibitory activity, antiproliferative activity, and structure-activity relationship study of pyrazoline derivatives: An ATP-competitive human topoisomerase IIα catalytic inhibitor” (Bioorg Med Chem, 2016)
Structures can show the parent of a compound that is named as a salt. The source made the active and inactive calls. The rule behind the calls is not given here.

What was measured:
[1] = Antiproliferative activity against human BT474 cells after 72 hrs by CCK8 assay; format: functional, cell-based; settings: BT-474, 72 h
In short: (§1)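 Cells grown in RPMI 1640 with 10% FBS and 1% penicillin, 37 °C, 5% CO2. Seeded at 10^4 cells/well, 24 h at 37 °C, then compound for 72 h. CCK-8 (mitochondrial dehydrogenase) added, 4 h at 37 °C, absorbance read at 450 nm; IC50 derived. Compound stocks 20 mM in DMSO.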

[2] = biological target: T1, DNA topoisomerase 1 (Homo sapiens) (UniProt P11387); test: Inhibition of human recombinant topoisomerase 1 assessed as relaxation of supercoiled plasmid DNA pBR322 at 100 uM after 30 mins by ethidium bromide staining based agarose gel electrophoresis
T1 sequence (whole entry): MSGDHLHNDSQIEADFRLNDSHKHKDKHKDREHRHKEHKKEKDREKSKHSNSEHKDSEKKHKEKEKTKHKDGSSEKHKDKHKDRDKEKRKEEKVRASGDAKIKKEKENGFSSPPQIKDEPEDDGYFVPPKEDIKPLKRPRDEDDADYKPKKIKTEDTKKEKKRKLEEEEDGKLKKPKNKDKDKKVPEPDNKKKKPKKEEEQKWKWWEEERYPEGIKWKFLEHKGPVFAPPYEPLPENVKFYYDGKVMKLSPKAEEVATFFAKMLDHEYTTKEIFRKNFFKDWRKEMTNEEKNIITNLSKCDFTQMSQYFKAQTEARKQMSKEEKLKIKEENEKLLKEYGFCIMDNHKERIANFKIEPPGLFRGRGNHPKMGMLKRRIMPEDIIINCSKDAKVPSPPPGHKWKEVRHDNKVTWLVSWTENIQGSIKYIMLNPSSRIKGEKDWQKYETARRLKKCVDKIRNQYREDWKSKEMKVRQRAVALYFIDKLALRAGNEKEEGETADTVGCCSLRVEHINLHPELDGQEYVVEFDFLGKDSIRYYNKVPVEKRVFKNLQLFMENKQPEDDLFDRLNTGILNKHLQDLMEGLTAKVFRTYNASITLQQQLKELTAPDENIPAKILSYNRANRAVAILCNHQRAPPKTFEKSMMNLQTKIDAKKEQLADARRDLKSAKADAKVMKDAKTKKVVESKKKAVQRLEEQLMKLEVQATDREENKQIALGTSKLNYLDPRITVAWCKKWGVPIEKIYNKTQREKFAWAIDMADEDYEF
In short: (§2)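 Recombinant human topo I (1 unit) with 100 ng supercoiled pBR322, 30 min at 37 °C in 10 mM Tris-HCl pH 7.9, 150 mM NaCl, 0.1% BSA, 1 mM spermidine, 5% glycerol. Stopped with sarcosyl buffer; 0.8% agarose, 60 V 1 h in TAE, ethidium bromide stain 30 min, UV densitometry of relaxation as % inhibition.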

[3] = Antiproliferative activity against human HCT15 cells after 72 hrs by CCK8 assay; format: functional, cell-based; settings: HCT-15, 72 h; in short: as §1
[4] = biological target: DNA topoisomerase 2-alpha (Homo sapiens) (UniProt P11388); test: Inhibition of human recombinant topoisomerase 2alpha assessed as relaxation of supercoiled plasmid DNA pBR322 at 20 uM after 30 mins by ethidium bromide staining based agarose gel electrophoresis
In short: (§3)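 Human topo IIα (1 unit) and 100 ng supercoiled pBR322 incubated 30 min at 37 °C in 10 mM Tris-HCl pH 7.9, 50 mM NaCl, 5 mM MgCl2, 1 mM EDTA, 1 mM ATP, 15 µg/mL BSA. Stopped with 7 mM EDTA; 0.8% agarose in TAE, ethidium bromide stain, UV quantitation as % relaxation inhibition.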

[5] = system: T47D; test: Antiproliferative activity against human T47D cells after 72 hrs by CCK8 assay; format: functional, cell-based; in short: as §1
[6] = biological target: DNA topoisomerase 2-alpha (Homo sapiens) (UniProt P11388); test: Inhibition of human recombinant topoisomerase 2alpha assessed as relaxation of supercoiled plasmid DNA pBR322 at 100 uM after 30 mins by ethidium bromide staining based agarose gel electrophoresis; in short: as §3
[7] = biological target: DNA topoisomerase 2-alpha (Homo sapiens) (UniProt P11388); test: Inhibition of human recombinant topoisomerase 2alpha using supercoiled pUC18 as substrate assessed as hydrolysis of ATP preincubated for 30 mins followed by ATP addition measured after 30 mins by malachite green phosphate based ELISA microplate reader analysis
[8] = system: HCT-15; test: Inhibition of human recombinant topoisomerase mediated DNA relaxation in human HCT15 nuclear lysate at 50 uM preincubated for 24 hrs followed by addition of pBR322 plasmid measured after 30 mins by ethidium bromide staining based agarose gel electrophoresis
In short: (§4)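 HCT15 cells treated 24 h with compound, harvested, nuclear lysates prepared and protein measured by Bradford. 100 µg nuclear protein plus 100 ng pBR322 in buffer with Tris-Cl pH 7.5, MgCl2, ATP, EDTA, DTT, KCl, BSA, 30 min at 37 °C. Analyzed on 0.9% agarose with ethidium bromide; lysate-free plasmid control.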

[9] = biological target: DNA topoisomerase 2-alpha (Homo sapiens) (UniProt P11388); settings: 100 uM
[10] = biological target: DNA topoisomerase 2-alpha (Homo sapiens) (UniProt P11388); test: Activity at human recombinant topoisomerase 2alpha using supercoiled plasmid pBR322 as substrate assessed as stabilization of enzyme-DNA cleavage upto 300 uM after 20 mins by ethidium bromide staining based agarose gel electrophoresis
In short: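 Cleavage complex: 125 ng supercoiled pBR322 preincubated 10 min with 3 units human topo IIα, then compound added, 20 min at 37 °C in 10 µL. Stopped with SDS, proteinase K digestion 30 min at 45 °C, heated 2 min at 70 °C. Run on 0.8% agarose with 0.5 µg/mL ethidium bromide in TAE; linear DNA band quantified by UV imaging.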

[11] = biological target: DNA topoisomerase 2-alpha (Homo sapiens) (UniProt P11388); test: Competitive inhibition of human recombinant topoisomerase 2alpha at 5 to 250 uM using supercoiled plasmid pBR322 as substrate after 30 mins by ethidium bromide staining based agarose gel electrophoresis in presence of ATP
[12] = system: HCT-15; test: Inhibition of human recombinant topoisomerase mediated DNA relaxation in human HCT15 nuclear lysate at 100 uM preincubated for 24 hrs followed by addition of pBR322 plasmid measured after 30 mins by ethidium bromide staining based agarose gel electrophoresis; in short: as §4
[13] = biological target: T1, DNA topoisomerase 1 (Homo sapiens); test: Inhibition of human recombinant topoisomerase 1 assessed as relaxation of supercoiled plasmid DNA pBR322 at 20 uM after 30 mins by ethidium bromide staining based agarose gel electrophoresis; in short: as §2

DNA topoisomerase 2-alpha (Homo sapiens), sequence (P11388 whole entry): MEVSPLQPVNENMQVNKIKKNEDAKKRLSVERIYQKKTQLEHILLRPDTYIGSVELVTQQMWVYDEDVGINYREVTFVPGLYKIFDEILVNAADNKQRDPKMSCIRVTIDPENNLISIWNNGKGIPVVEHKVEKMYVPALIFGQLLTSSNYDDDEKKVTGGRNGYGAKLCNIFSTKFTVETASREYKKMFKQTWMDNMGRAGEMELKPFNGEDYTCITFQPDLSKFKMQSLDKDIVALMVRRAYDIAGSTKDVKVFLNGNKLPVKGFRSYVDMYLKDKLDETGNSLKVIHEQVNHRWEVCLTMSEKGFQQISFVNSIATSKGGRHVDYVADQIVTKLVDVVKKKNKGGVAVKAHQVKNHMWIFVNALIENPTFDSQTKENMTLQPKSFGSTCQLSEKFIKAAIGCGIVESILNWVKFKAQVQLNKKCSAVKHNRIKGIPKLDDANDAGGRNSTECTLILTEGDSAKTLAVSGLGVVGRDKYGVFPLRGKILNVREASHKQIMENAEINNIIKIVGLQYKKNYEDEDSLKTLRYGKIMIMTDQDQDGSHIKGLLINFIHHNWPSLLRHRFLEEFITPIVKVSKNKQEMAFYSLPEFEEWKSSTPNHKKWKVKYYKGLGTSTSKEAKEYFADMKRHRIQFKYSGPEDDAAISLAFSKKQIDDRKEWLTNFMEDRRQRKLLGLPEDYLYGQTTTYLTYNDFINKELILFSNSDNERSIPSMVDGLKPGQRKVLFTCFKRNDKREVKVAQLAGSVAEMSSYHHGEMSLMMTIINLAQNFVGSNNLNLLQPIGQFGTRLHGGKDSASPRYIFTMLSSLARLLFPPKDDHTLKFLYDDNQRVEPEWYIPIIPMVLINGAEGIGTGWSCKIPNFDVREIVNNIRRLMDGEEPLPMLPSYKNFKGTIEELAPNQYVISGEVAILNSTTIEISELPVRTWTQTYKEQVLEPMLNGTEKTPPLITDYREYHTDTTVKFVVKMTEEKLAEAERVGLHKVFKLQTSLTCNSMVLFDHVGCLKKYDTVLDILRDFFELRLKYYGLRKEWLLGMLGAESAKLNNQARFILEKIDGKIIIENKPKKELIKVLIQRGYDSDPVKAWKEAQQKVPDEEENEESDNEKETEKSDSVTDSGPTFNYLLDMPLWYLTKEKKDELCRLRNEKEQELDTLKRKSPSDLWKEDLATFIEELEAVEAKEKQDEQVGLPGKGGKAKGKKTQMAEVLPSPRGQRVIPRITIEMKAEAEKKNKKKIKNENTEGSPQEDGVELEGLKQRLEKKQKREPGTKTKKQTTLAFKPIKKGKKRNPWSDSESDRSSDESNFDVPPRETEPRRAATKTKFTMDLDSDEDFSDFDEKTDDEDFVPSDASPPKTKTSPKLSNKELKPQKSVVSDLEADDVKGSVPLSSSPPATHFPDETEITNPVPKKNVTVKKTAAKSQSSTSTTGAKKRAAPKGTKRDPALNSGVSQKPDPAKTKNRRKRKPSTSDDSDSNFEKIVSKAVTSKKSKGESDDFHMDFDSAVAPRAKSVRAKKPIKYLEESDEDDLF

## COc1ccc(C2CC(c3ccccc3)=NN2C(=O)c2ccncc2)cc1 (configuration not stated)
[1]
  IC50: > 50 µM
[2]
  inhibition: 0%
[3]
  IC50: 10.4 µM
[4]
  inhibition: 0%
[5]
  IC50: > 50 µM
[6]
  inhibition: 92.5%

## COc1cccc2c1C(=O)c1c(O)c3c(c(O)c1C2=O)C[C@@](O)(C(=O)CO)C[C@@H]3O[C@H]1C[C@H](N)[C@H](O)[C@H](C)O1 [DOXORUBICIN HYDROCHLORIDE]
[1]
  IC50: 3.2 µM
[3]
  IC50: 23 µM

## COc1cc([C@@H]2c3cc4c(cc3[C@@H](O[C@@H]3O[C@@H]5CO[C@@H](C)O[C@H]5[C@H](O)[C@H]3O)[C@H]3COC(=O)[C@H]23)OCO4)cc(OC)c1O [ETOPOSIDE]
[7]
  inhibition: Dose-dependent effect
[1]
  IC50: 6.6 µM
[3]
  IC50: 6.9 µM
[8]
  inhibition: 36%
[9]
  inhibition: inactive
[5]
  IC50: 6.4 µM
[6]
  inhibition: 95.9%

## COc1ccccc1C1=NN(C(=O)c2ccc([N+](=O)[O-])o2)C(c2ccc([N+](=O)[O-])cc2)C1 (configuration not stated)
[1]
  IC50: > 50 µM
[2]
  inhibition: 0%
[3]
  IC50: > 50 µM
[4]
  inhibition: 2.9%
[5]
  IC50: > 50 µM
[6]
  inhibition: 92.6%

## COc1ccc(C2CC(c3ccccc3)=NN2C(=O)c2nc3ccccc3s2)cc1 (configuration not stated)
[1]
  IC50: 6.3 µM
[2]
  inhibition: 0%
[3]
  IC50: 1.9 µM
[4]
  inhibition: 0%
[5]
  IC50: > 50 µM
[6]
  inhibition: 91.2%

## CC[C@@]1(O)C(=O)OCc2c1cc1n(c2=O)Cc2cc3ccccc3nc2-1 [CAMPTOTHECIN]
[1]
  IC50: 7 µM
[3]
  IC50: 7.1 µM
[5]
  IC50: 4.1 µM

## COc1ccccc1C1=NN(C(=O)c2ccncc2)C(c2ccc([N+](=O)[O-])cc2)C1 (configuration not stated)
[1]
  IC50: 7.2 µM
[2]
  inhibition: 0%
[3]
  IC50: 2.6 µM
[4]
  inhibition: 0%
[5]
  IC50: > 50 µM
[6]
  inhibition: 92.8%

## COc1ccc(C2CC(c3ccccc3)=NN2C(=O)c2ccco2)cc1 (configuration not stated)
[1]
  IC50: > 50 µM
[2]
  inhibition: 0%
[3]
  IC50: 3.9 µM
[4]
  inhibition: 0%
[5]
  IC50: 27.3 µM
[6]
  inhibition: 91.6%

## O=C(c1ccncc1)N1N=C(c2ccc(Cl)cc2)CC1c1ccco1 (configuration not stated)
[1]
  IC50: 6.5 µM
[2]
  inhibition: 0%
[3]
  IC50: 3.1 µM
[4]
  inhibition: 0%
[5]
  IC50: 7.9 µM
[6]
  inhibition: 76%

## COc1ccc(C2CC(c3ccc(Cl)cc3)=NN2C(=O)c2nc3ccccc3s2)cc1 (configuration not stated)
[10]
  Activity: inactive
[7]
  inhibition: Dose-dependent effect
[11]
  inhibition: Active
[1]
  IC50: 7.2 µM
[12]
  inhibition: 85.4%
[2]
  inhibition: 0%
[3]
  IC50: 4.1 µM
[4]
  inhibition: 0%
[8]
  inhibition: 78%
[5]
  IC50: 6.6 µM
[6]
  inhibition: 89.7%

## COc1ccc(C2=NN(C(=O)c3ccco3)C(c3ccco3)C2)cc1 (configuration not stated)
[1]
  IC50: > 50 µM
[2]
  inhibition: 0%
[3]
  IC50: 4.3 µM
[4]
  inhibition: 0%
[5]
  IC50: 7.5 µM
[6]
  inhibition: 94.1%

## O=C(c1ccco1)N1N=C(c2ccc(Cl)cc2)CC1c1ccco1 (configuration not stated)
[1]
  IC50: > 50 µM
[2]
  inhibition: 96.8%
[3]
  IC50: > 50 µM
[4]
  inhibition: 1.3%
[13]
  inhibition: 4%
[5]
  IC50: > 50 µM
[6]
  inhibition: 93.1%
